The values below come from ChEMBL document CHEMBL1122708, “Preparation and antibacterial activities of new 1,2,3-diazaborine derivatives and analogues” (1984).

The test system of assay [1] is Escherichia coli. Put plainly: Antibacterial activity againist Escherichia coli 120 infected NMRI mice after peroral administration. The following applies: po. The assay is classed as functional. A digest of the protocol:
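ED50 in NMRI mice infected intraperitoneally with E. coli 120; compound given orally immediately and 5 h after infection.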

The test system of another assay is Klebsiella aerogenes. Nature of the assay: Minimum inhibitory concentration of compound against Enterobacter aerogenes delta 220. The assay is classed as functional.
The subject of assay [2] is Neisseria gonorrhoeae. Put plainly: Minimum inhibitory concentration of compound against Neisseria gonorrhoeae AS 7720. It is filed as functional. Summed up: (§1)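 Agar dilution on Kellogg agar, 10⁶ colony forming units, incubated 20 h at 36 °C in 5% CO₂; MIC is the lowest concentration giving no visible growth.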
The next assay concerns Klebsiella pneumoniae. Put plainly: Minimum inhibitory concentration of compound against Klebsiella pneumoniae delta 217. It is filed as functional.
Another assay has as its system Salmonella typhimurium. Nature of the assay: Minimum inhibitory concentration of compound against Salmonella Typhimurium delta 119. The assay is classed as functional, Salmonella enterica subsp. enterica serovar Typhimurium. The following applies: Salmonella enterica.
Another assay relates to Proteus mirabilis. Nature of the assay: Minimum inhibitory concentration against Proteus mirabilis delta 89. The assay is classed as functional.
Assay [3] relates to Neisseria gonorrhoeae. Put plainly: Minimum inhibitory concentration of compound against Neisseria gonorrhoeae W2. The assay is classed as functional. A digest of the protocol: as §1
Assay [4] has as its system Escherichia coli. Nature of the assay: Minimum inhibitory concentration of compound against Escherichia coli delta 120. It is filed as functional.

In brackets after ≈: the same amount, converted by molar mass.

Turning to `CCCS(=O)(=O)N1N=Cc2c(ccn2C)B1O`, the ED50 (usually the dose at which the effect has come halfway, by size or by number of responders) with Escherichia coli [1] is greater than 300 mg/kg. Moreover, the MIC (as a rule, the smallest concentration in the dilution series that meets the test's criterion for growth inhibition) is greater than 50 µg/mL with Klebsiella aerogenes; greater than 8 µg/mL against Neisseria gonorrhoeae [2]; 25 µg/mL (≈ 98 µM) in the assay on Klebsiella pneumoniae; greater than 50 µg/mL in the assay with Salmonella typhimurium; greater than 50 µg/mL in the assay on Proteus mirabilis; greater than 8 µg/mL with Neisseria gonorrhoeae [3]. The MIC in the assay with Escherichia coli [4] was greater than 50 µg/mL.
`Cc1cc2c(s1)C=NN(S(=O)(=O)c1ccccc1Cl)B2O` displayed an ED50 in the assay on Escherichia coli [1] of 49 mg/kg. In addition, the MIC against Klebsiella aerogenes came out at 12.5 µg/mL (≈ 36.7 µM); in the assay on Neisseria gonorrhoeae [2], 0.5 µg/mL (≈ 1.47 µM); against Klebsiella pneumoniae it was 1.56 µg/mL (≈ 4.58 µM); with Salmonella typhimurium, 1.56 µg/mL (≈ 4.58 µM); with Proteus mirabilis, 1.56 µg/mL (≈ 4.58 µM); against Neisseria gonorrhoeae [3], 0.5 µg/mL (≈ 1.47 µM). This molecule also yielded an MIC in the assay on Escherichia coli [4] of 12.5 µg/mL (≈ 36.7 µM).
The molecule `Cc1ccc(S(=O)(=O)N2N=Cc3c(ccc4ccccc34)B2O)cc1` had an ED50 in the assay on Escherichia coli [1] greater than 100 mg/kg. Moreover, the MIC was greater than 50 µg/mL against Klebsiella aerogenes; 2 µg/mL (≈ 5.71 µM) against Neisseria gonorrhoeae [2]; 25 µg/mL (≈ 71.4 µM) in the assay on Klebsiella pneumoniae; greater than 50 µg/mL in the assay on Salmonella typhimurium; 3.12 µg/mL (≈ 8.91 µM) in the assay with Proteus mirabilis; 8 µg/mL (≈ 22.8 µM) against Neisseria gonorrhoeae [3]. In the assay with Escherichia coli [4], the MIC was greater than 50 µg/mL.
The molecule `CC(=O)Nc1ccc(S(=O)(=O)N2N=Cc3cc(C)ccc3B2O)c(Cl)c1` had an ED50 in the assay on Escherichia coli [1] of 16 mg/kg. Moreover, the minimum inhibitory concentration (MIC) in the assay on Klebsiella aerogenes was determined as 25 µg/mL (≈ 63.8 µM); in the assay on Neisseria gonorrhoeae [2] it was 0.5 µg/mL (≈ 1.28 µM); against Klebsiella pneumoniae, 1.25 µg/mL (≈ 3.19 µM); with Salmonella typhimurium, 6.25 µg/mL (≈ 16 µM); in the assay with Proteus mirabilis it was 1.25 µg/mL (≈ 3.19 µM); with Neisseria gonorrhoeae [3], 1 µg/mL (≈ 2.55 µM). Also, in the assay with Escherichia coli [4], the MIC was 25 µg/mL (≈ 63.8 µM).
On to `Cc1ccc(S(=O)(=O)N2N=Cc3sc(Br)cc3B2O)c(Cl)c1`, for which the ED50 in the assay with Escherichia coli [1] turned out to be 39 mg/kg. In addition, the MIC with Klebsiella aerogenes is 50 µg/mL (≈ 119 µM); against Neisseria gonorrhoeae [2] it was 0.25 µg/mL (≈ 0.596 µM); in the assay on Klebsiella pneumoniae, 6.25 µg/mL (≈ 14.9 µM); against Salmonella typhimurium, 12.5 µg/mL (≈ 29.8 µM); against Proteus mirabilis, 3.12 µg/mL (≈ 7.44 µM); in the assay on Neisseria gonorrhoeae [3] it was 1 µg/mL (≈ 2.38 µM). This molecule also had an MIC against Escherichia coli [4] of 50 µg/mL (≈ 119 µM).
Regarding `CCc1cc2c(s1)B(O)N(S(=O)(=O)c1ccccc1Cl)N=C2`, the median effective dose (ED50) with Escherichia coli [1] turned out to be 24 mg/kg. Also, the MIC amounted to 25 µg/mL (≈ 70.5 µM) against Klebsiella aerogenes; 0.5 µg/mL (≈ 1.41 µM) against Neisseria gonorrhoeae [2]; 1.25 µg/mL (≈ 3.52 µM) with Klebsiella pneumoniae; 2.5 µg/mL (≈ 7.05 µM) in the assay on Salmonella typhimurium; 1.56 µg/mL (≈ 4.4 µM) in the assay on Proteus mirabilis; 1 µg/mL (≈ 2.82 µM) in the assay on Neisseria gonorrhoeae [3]. Also, the MIC against Escherichia coli [4] was 10 µg/mL (≈ 28.2 µM).
Turning to `Cc1ccc(S(=O)(=O)N2N=Cc3ccc(Br)cc3B2O)cc1`, the ED50 in the assay with Escherichia coli [1] was roughly 30 mg/kg. Besides, the MIC against Klebsiella aerogenes was greater than 50 µg/mL; against Neisseria gonorrhoeae [2] it was 2 µg/mL (≈ 5.28 µM); in the assay with Klebsiella pneumoniae it was 6.25 µg/mL (≈ 16.5 µM); against Salmonella typhimurium, 6.25 µg/mL (≈ 16.5 µM); against Proteus mirabilis, 12.5 µg/mL (≈ 33 µM); with Neisseria gonorrhoeae [3], 8 µg/mL (≈ 21.1 µM). For the same molecule, in the assay on Escherichia coli [4], the MIC is 50 µg/mL (≈ 132 µM).
In turn, `CC(=O)Nc1ccc(S(=O)(=O)N2N=Cc3sc(Br)cc3B2O)cc1` displayed an ED50 with Escherichia coli [1] of 55 mg/kg. Also, the MIC against Klebsiella aerogenes is 25 µg/mL (≈ 58.4 µM); in the assay on Neisseria gonorrhoeae [2], 1 µg/mL (≈ 2.34 µM); against Klebsiella pneumoniae it was 3.12 µg/mL (≈ 7.29 µM); in the assay with Salmonella typhimurium, 3.12 µg/mL (≈ 7.29 µM); against Proteus mirabilis, 3.12 µg/mL (≈ 7.29 µM); with Neisseria gonorrhoeae [3] it was 1 µg/mL (≈ 2.34 µM). This molecule returned a minimal inhibitory concentration (MIC) with Escherichia coli [4] of 25 µg/mL (≈ 58.4 µM).
`Cc1ccc(S(=O)(=O)N2N=Cc3oc(C)cc3B2O)cc1`: the 50% effective dose (ED50) in the assay on Escherichia coli [1] is roughly 10 mg/kg. The MIC in the assay with Klebsiella aerogenes is 25 µg/mL (≈ 82.2 µM); in the assay with Neisseria gonorrhoeae [2], 1 µg/mL (≈ 3.29 µM); against Klebsiella pneumoniae it was 1.56 µg/mL (≈ 5.13 µM); against Salmonella typhimurium it was 3.12 µg/mL (≈ 10.3 µM); with Proteus mirabilis it was 3.12 µg/mL (≈ 10.3 µM); against Neisseria gonorrhoeae [3] it was 8 µg/mL (≈ 26.3 µM). In the assay on Escherichia coli [4], this molecule displayed an MIC of 12.5 µg/mL (≈ 41.1 µM).
Consider `CCCS(=O)(=O)N1N=Cc2cc(C)ccc2B1O`, for which it took a dose of 73 mg/kg to reach the 50% effect level in the assay with Escherichia coli [1] (ED50). The minimal inhibitory concentration (MIC) in the assay on Klebsiella aerogenes was 10 µg/mL (≈ 37.6 µM); against Neisseria gonorrhoeae [2], 2 µg/mL (≈ 7.52 µM); against Klebsiella pneumoniae, 1.25 µg/mL (≈ 4.7 µM); in the assay on Salmonella typhimurium, 2.5 µg/mL (≈ 9.39 µM); with Proteus mirabilis, 1.56 µg/mL (≈ 5.86 µM); against Neisseria gonorrhoeae [3], 2 µg/mL (≈ 7.52 µM). In addition, the lowest concentration to inhibit growth against Escherichia coli [4] (MIC) was 6.25 µg/mL (≈ 23.5 µM).
`CC(C)CS(=O)(=O)N1N=Cc2sc(Br)cc2B1O` registered a 50% effective dose (ED50) in the assay on Escherichia coli [1] of 73 mg/kg. Moreover, the MIC against Klebsiella aerogenes is 12.5 µg/mL (≈ 35.6 µM); with Neisseria gonorrhoeae [2] it was 2 µg/mL (≈ 5.7 µM); with Klebsiella pneumoniae, 1.56 µg/mL (≈ 4.44 µM); against Salmonella typhimurium it was 1.56 µg/mL (≈ 4.44 µM); in the assay with Proteus mirabilis it was 6.25 µg/mL (≈ 17.8 µM); with Neisseria gonorrhoeae [3], 2 µg/mL (≈ 5.7 µM). The molecule also came in with an MIC in the assay with Escherichia coli [4] of 12.5 µg/mL (≈ 35.6 µM).
`Cc1ccc(S(=O)(=O)N2N=Cc3cc(Br)ccc3B2O)cc1`: in the assay with Escherichia coli [1], the ED50 was roughly 40 mg/kg. The minimal inhibitory concentration (MIC) in the assay with Klebsiella aerogenes is greater than 50 µg/mL; in the assay with Neisseria gonorrhoeae [2], 1 µg/mL (≈ 2.64 µM); in the assay on Klebsiella pneumoniae, 6.25 µg/mL (≈ 16.5 µM); in the assay with Salmonella typhimurium, 6.25 µg/mL (≈ 16.5 µM); with Proteus mirabilis it was 1.56 µg/mL (≈ 4.12 µM); in the assay with Neisseria gonorrhoeae [3], 2 µg/mL (≈ 5.28 µM). In addition, 25 µg/mL (≈ 66 µM) was the least that counted as inhibitory in the assay on Escherichia coli [4] (MIC).
In the case of `Cc1ccc(S(=O)(=O)N2N=Cc3sc(Cl)cc3B2O)cc1`, the median effective dose (ED50) in the assay on Escherichia coli [1] is 28 mg/kg. Besides, the MIC was found to be 50 µg/mL (≈ 147 µM) with Klebsiella aerogenes; 1 µg/mL (≈ 2.94 µM) against Neisseria gonorrhoeae [2]; 2.5 µg/mL (≈ 7.34 µM) in the assay with Klebsiella pneumoniae; 5 µg/mL (≈ 14.7 µM) in the assay on Salmonella typhimurium; 1.56 µg/mL (≈ 4.58 µM) against Proteus mirabilis; 1 µg/mL (≈ 2.94 µM) in the assay on Neisseria gonorrhoeae [3]. In the assay on Escherichia coli [4], this molecule came in with an MIC of 25 µg/mL (≈ 73.4 µM).
